Assay results: ChEMBL document CHEMBL1151201, “Tolaasins A--E, five new lipodepsipeptides produced by Pseudomonas tolaasii” (2004)

Key:
Rhizoctonia solani = assay: Antifungal activity against Rhizoctonia solani 1583 after 24 to 48 hrs by soft agar procedure; format: functional
How it was run: (§1)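 Tolaasin stock solutions in distilled water were serially diluted 1:1 and applied as drops onto soft-agar lawns of the test organism. The endpoint recorded was the last dilution that still inhibited growth in the area where the drop was applied.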

Rhodotorula mucilaginosa = assay: Antifungal activity against Rhodotorula pilimanae ATCC 26423 after 24 to 48 hrs by soft agar procedure; format: functional; how it was run: as §1
Priestia megaterium = assay: Antibacterial activity against Bacillus megaterium ITM 100 after 24 to 48 hrs by soft agar procedure; format: functional; how it was run: as §1
Rhodococcus fascians = assay: Antibacterial activity against Rhodococcus fascians NCPPB3067 after 24 to 48 hrs by soft agar procedure; format: functional, Rhodococcoides fascians; how it was run: as §1
Escherichia coli = assay: Antibacterial activity against Escherichia coli K-12 ITM103 after 24 to 48 hrs by soft agar procedure; format: functional; how it was run: as §1
[1] = test system: Pectobacterium carotovorum; assay: Antibacterial activity against Erwinia carotovora subsp. carotovora ICMP 5702 after 24 to 48 hrs by soft agar procedure; format: functional, Pectobacterium carotovorum subsp. carotovorum; how it was run: as §1

SMILES | MIC (Rhizoctonia solani) | MIC (Rhodotorula mucilaginosa) | MIC (Priestia megaterium) | MIC (Rhodococcus fascians) | MIC (Escherichia coli) | MIC [1]
C/C=C(\NC(=O)[C@H](NC(=O)[C@H](CC(C)C)NC(=O)[C@@H](CCC(N)=O)NC(=O)[C@@H](NC(=O)[C@H](NC(=O)[C@@H](CC(C)C)NC(=O)[C@@H](CO)NC(=O)[C@H](NC(=O)[C@H](CC(C)C)NC(=O)[C@H](CO)NC(=O)[C@H]1CCCN1C(=O)/C(=C/C)NC(=O)CC(O)CCCCC)C(C)C)C(C)C)C(C)C)C(C)C)C(=O)N[C@H]1C(=O)N[C@@H]([C@@H](C)CC)C(=O)NCC(=O)N[C@H](CCN)C(=O)N[C@@H](CCCCN)C(=O)O[C@@H]1C (some centres not stated) [TOLAASIN II] | 0.64 µg | 5.12 µg | 0.64 µg | 0.64 µg | >5.12 µg | >5.12 µg
C/C=C(\NC(=O)[C@H](NC(=O)[C@H](CC(C)C)NC(=O)[C@@H](CCC(N)=O)NC(=O)[C@@H](NC(=O)[C@H](NC(=O)[C@@H](CC(C)C)NC(=O)[C@@H](CO)NC(=O)[C@H](NC(=O)[C@H](CC(C)C)NC(=O)[C@H](CO)NC(=O)[C@H]1CCCN1C(=O)/C(=C/C)NC(=O)CC(O)CCCCC)C(C)C)C(C)C)C(C)C)C(C)C)C(=O)N[C@H]1C(=O)N[C@@H](CC(C)C)C(=O)NCC(=O)N[C@H](CCN)C(=O)N[C@@H](CCCCN)C(=O)O[C@@H]1C (some centres not stated) [TOLAASIN E] | 5.12 µg | >5.12 µg | 2.56 µg | 2.56 µg | >5.12 µg | >5.12 µg
C/C=C(\NC(=O)[C@H](NC(=O)[C@H](CC(C)C)NC(=O)[C@@H](CCC(N)=O)NC(=O)[C@@H](NC(=O)[C@H](NC(=O)[C@@H](CC(C)C)NC(=O)[C@@H](CO)NC(=O)[C@H](NC(=O)[C@H](CC(C)C)NC(=O)[C@H](CO)NC(=O)[C@H]1CCCN1C(=O)/C(=C/C)NC(=O)CC(O)CCCCC)C(C)C)C(C)C)C(C)C)C(C)C)C(=O)N[C@H]1C(=O)N[C@@H]([C@@H](C)CC)C(=O)N[C@@H](CCO)C(=O)N[C@H](CCN)C(=O)N[C@@H](CCCCN)C(=O)O[C@@H]1C (some centres not stated) [TOLAASIN I] | 0.32 µg | 2.56 µg | 0.32 µg | 0.32 µg | >5.12 µg | >5.12 µg
C/C=C(\NC(=O)[C@H](NC(=O)[C@H](CC(C)C)NC(=O)[C@@H](CCC(N)=O)NC(=O)[C@@H](NC(=O)[C@H](NC(=O)[C@@H](CC(C)C)NC(=O)[C@@H](CO)NC(=O)[C@H](NC(=O)[C@H](CC(C)C)NC(=O)[C@H](CO)NC(=O)[C@H]1CCCN1C(=O)/C(=C/C)NC(=O)CC(O)CCCCC)C(C)C)C(C)C)C(C)C)C(C)C)C(=O)N[C@H]1C(=O)N[C@@H](C(C)C)C(=O)N[C@@H](CCO)C(=O)N[C@H](CCN)C(=O)N[C@@H](CCCCN)C(=O)O[C@@H]1C (some centres not stated) [TOLAASIN B] | 2.56 µg | >5.12 µg | 2.56 µg | 1.28 µg | >5.12 µg | >5.12 µg
C/C=C(\NC(=O)[C@H](NC(=O)[C@H](CC(C)C)NC(=O)[C@@H](CCC(N)=O)NC(=O)[C@@H](NC(=O)[C@H](NC(=O)[C@@H](CC(C)C)NC(=O)[C@@H](CO)NC(=O)[C@H](NC(=O)[C@H](CC(C)C)NC(=O)[C@H](CO)NC(=O)[C@H]1CCCN1C(=O)/C(=C/C)NC(=O)CC(O)CCCCC)C(C)C)C(C)C)C(C)C)C(C)C)C(=O)N[C@H]1C(=O)N[C@@H](CC(C)C)C(=O)N[C@@H](CCO)C(=O)N[C@H](CCN)C(=O)N[C@@H](CCCCN)C(=O)O[C@@H]1C (some centres not stated) [TOLAASIN D] | 0.16 µg | 2.56 µg | 0.16 µg | 0.16 µg | >5.12 µg | >5.12 µg
C/C=C(\NC(=O)[C@H](NC(=O)[C@H](CC(C)C)NC(=O)[C@@H](CCC(N)=O)NC(=O)[C@@H](NC(=O)[C@H](NC(=O)[C@@H](CC(C)C)NC(=O)[C@@H](CO)NC(=O)[C@H](NC(=O)[C@H](CC(C)C)NC(=O)[C@H](CO)NC(=O)[C@H]1CCCN1C(=O)/C(=C/C)NC(=O)CCCC(=O)O)C(C)C)C(C)C)C(C)C)C(C)C)C(=O)N[C@H]1C(=O)N[C@@H]([C@@H](C)CC)C(=O)N[C@@H](CCO)C(=O)N[C@H](CCN)C(=O)N[C@@H](CCCCN)C(=O)O[C@@H]1C [TOLAASIN A] | 1.28 µg | 5.12 µg | 1.28 µg | 1.28 µg | >5.12 µg | >5.12 µg
C/C=C(\NC(=O)[C@H](NC(=O)[C@H](CC(C)C)NC(=O)[C@@H](CCC(N)=O)NC(=O)[C@@H](NC(=O)[C@H](NC(=O)[C@@H](CC(C)C)NC(=O)[C@@H](CO)NC(=O)[C@H](NC(=O)[C@H](CC(C)C)NC(=O)[C@H](CO)NC(=O)[C@H]1CCCN1C(=O)/C(=C/C)NC(=O)CC(O)CCCCC)C(C)C)C(C)C)C(C)C)C(C)C)C(=O)N[C@@H](C(=O)N[C@H](C(=O)N[C@@H](CCO)C(=O)N[C@H](CCN)C(=O)N[C@@H](CCCCN)C(=O)O)[C@@H](C)CC)[C@@H](C)O (some centres not stated) [TOLAASIN C] | 5.12 µg | >5.12 µg | >5.12 µg | >5.12 µg | >5.12 µg | >5.12 µg
